These results are taken from ChEMBL document CHEMBL3745677, “Discovery of 6-(4-{[5-Cyclopropyl-3-(2,6-dichlorophenyl)isoxazol-4-yl]methoxy}piperidin-1-yl)-1-methyl-1H-indole-3-carboxylic Acid: A Novel FXR Agonist for the Treatment of Dyslipidemia” (J Med Chem, 2015).

The test system of series [1] is Rattus norvegicus. The series is described as follows: Antidyslipidemic activity in ZDF rat assessed as HDL level at 10 mg/kg cotreated with 0.3 mg/kg rosiglitazone for 9 days by FPLC analysis (reference value: 48.3 mg/dL). In kind it is functional, Zucker.
The nature of series [2]: Volume of distribution at steady state in cynomolgus monkey at 0.91 mg/kg, iv by LC-MS/MS analysis. In kind it is ADME, organism-based, Macaca fascicularis. The conditions noted are these: in vivo, read-out: Vdss. A digest of the protocol:
(§1)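 Intravenous dose given in 5% Solutol / 5% EtOH in saline (1 mg/kg rat and dog, 0.91 mpk monkey). Plasma samples collected and analyzed by LC-MS/MS; parameters reported as mean ± SD, N=2-3.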

The nature of series [3]: Fraction unbound in human plasma. The series is classed as ADME, cell-free.
Series [4] is described as follows: Initial plasma concentration in beagle dog at 1 mg/kg, iv by LC-MS/MS analysis. The series is classed as ADME, organism-based, Canis lupus familiaris. A digest of the protocol: as §1
Series [5] is described as follows: Volume of distribution at steady state in Sprague-Dawley rat at 1 mg/kg, iv by LC-MS/MS analysis. The series is classed as ADME, organism-based. The conditions noted are these: in vivo, read-out: Vdss. The method in brief:
as §1

Series [6] concerns Mus musculus. In words: Antidyslipidemic activity in western-diet fed mouse expressing LDL-receptor (-/-) assessed as decrease in low density lipoprotein level at 1 mg/kg qd for a week administered via gavage by FPLC analysis. The conditions noted are these: po. The series is classed as functional. A digest of the protocol: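 LDLR null male mice, six per group, were dosed by gavage once daily for one week (vehicle 5% Solutol, 5% EtOH, 1% wt/v CMC; 5 mL/kg). Serum was collected by cardiac puncture on day 7 under CO2 anaesthesia. Pooled serum from each treatment group was fractionated by FPLC to quantify VLDL and LDL.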

Series [7] can be described thus: Tmax in beagle dog at 3 mg/kg, po by LC-MS/MS analysis. In kind it is ADME, organism-based, Canis lupus familiaris. The following applies: in vivo. The method in brief:
(§2)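 Oral/nasogastric dosing at 3 mpk in 1.0% CMC/0.25% PS80/0.05% antifoam in purified water. Plasma samples collected and analyzed by LC-MS/MS; parameters reported as mean ± SD, N=2-3.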

For series [8], the system named is Rattus norvegicus. The series is described as follows: Antidyslipidemic activity in ZDF rat assessed as LDL/IgHDL level at 10 mg/kg for 9 days by FPLC analysis (reference value: 17.8 mg/dL). In kind it is functional, Zucker.
The nature of series [9]: Fraction unbound in rat plasma. In kind it is ADME, cell-free.
Series [10] relates to Mus musculus. In words: Antidyslipidemic activity in western-diet fed mouse expressing LDL-receptor (-/-) assessed as decrease in triglyceride level at 1 mg/kg qd for a week administered via gavage by FPLC analysis. In kind it is functional. The following applies: po.
Series [11] in a line: Tmax in Sprague-Dawley rat at 3 mg/kg, po by LC-MS/MS analysis. In kind it is ADME, organism-based. The conditions noted are these: in vivo. A digest of the protocol: as §2
In another series the target is T1, Glucocorticoid receptor (Homo sapiens, UniProt P04150).
T1 sequence (P04150 whole entry): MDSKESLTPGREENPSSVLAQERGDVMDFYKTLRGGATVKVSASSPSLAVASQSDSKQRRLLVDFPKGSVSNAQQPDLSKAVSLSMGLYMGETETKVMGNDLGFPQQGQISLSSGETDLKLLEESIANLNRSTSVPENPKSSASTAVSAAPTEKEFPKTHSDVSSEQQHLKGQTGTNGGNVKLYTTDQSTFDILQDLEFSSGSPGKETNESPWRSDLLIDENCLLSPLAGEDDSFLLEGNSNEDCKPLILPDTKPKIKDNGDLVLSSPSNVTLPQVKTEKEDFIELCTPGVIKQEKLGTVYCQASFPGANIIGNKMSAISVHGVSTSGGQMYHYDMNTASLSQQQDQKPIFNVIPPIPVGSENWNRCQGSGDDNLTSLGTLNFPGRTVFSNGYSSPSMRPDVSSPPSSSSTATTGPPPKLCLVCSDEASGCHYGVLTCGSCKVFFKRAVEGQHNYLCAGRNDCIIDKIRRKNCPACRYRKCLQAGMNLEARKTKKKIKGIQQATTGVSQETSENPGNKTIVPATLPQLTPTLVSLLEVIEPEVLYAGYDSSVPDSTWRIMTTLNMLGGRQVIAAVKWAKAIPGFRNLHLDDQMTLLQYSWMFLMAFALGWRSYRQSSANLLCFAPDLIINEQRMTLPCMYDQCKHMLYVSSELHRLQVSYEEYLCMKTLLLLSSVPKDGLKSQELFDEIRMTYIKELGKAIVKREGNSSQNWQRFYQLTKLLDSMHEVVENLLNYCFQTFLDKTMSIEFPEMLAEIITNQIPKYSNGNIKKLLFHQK
The series is described as follows: Agonist activity at glucocorticoid receptor (unknown origin) expressed in HEK293 cells assessed as transcriptional activation. The series is classed as cell-based.

A short description of series [12]: Clearance in cynomolgus monkey at 0.91 mg/kg, iv by LC-MS/MS analysis. The conditions noted are these: in vivo. The series is classed as ADME, organism-based, Macaca fascicularis. The method in brief:
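Sprague Dawley rats, Beagle dogs and Cynomolgus monkeys were dosed IV at 1 mg/kg (rat, dog) or 0.91 mpk (monkey) in 5% Solutol/5% EtOH in saline. Oral/nasogastric dosing was 3 mpk in 1.0% CMC/0.25% PS80/0.05% antifoam in purified water. Samples were processed to plasma and analysed by LC-MS/MS; values are mean ± SD, N=2-3.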

As a reminder, the fraction unbound is the share of the substance not bound to proteins or other matrix. As usually defined, the inhibition in vivo is the percentage by which the read-out fell short of the control. What is called Tmax is the time at which the peak concentration occurs. The pEC50 is the negative decadic logarithm of the EC50, by convention in mol/L. As a reminder, the clearance is the volume of plasma or blood freed of the substance per unit of time.

pEC50: −log10 of the molar value.

As to `Cn1cc(C(=O)O)c2ccc(N3CCC(OCc4c(-c5c(Cl)cccc5Cl)noc4C4CC4)CC3)cc21` [TERN-101], the Activity with Rattus norvegicus [1] was 95 mg/dL; in the series on Rattus norvegicus [8] it was 12.5 mg/dL. Further, the results for the Vd in series [2] and in series [5] were 0.597 L/kg and 1.24 L/kg, respectively. Also, the fraction unbound amounted to 0.032 in series [3] and 0.02 in series [9]. The compound also yielded a C0 in [4] of 1.18 µg/mL. Moreover, the inhibition in vivo at 1 mg/kg with Mus musculus [6] stood at 1%; in the series with Mus musculus [10], 25%. Besides, the Tmax in [7] was 45 min; in [11], 64.8 min. In addition, the pEC50 on Glucocorticoid receptor was below 5.00. The compound further showed a clearance in series [12] of 0.36 L/h/kg.
